Converted amounts (≈) assume the structure as drawn.
Key:
Tobacco mosaic virus [1] = test: Antiviral activity against Tobacco mosaic virus (TMV) in compound treated Nicotiana tabacum L.leaves assessed as curative effect from local lesions at 500 ug/ml measured after 3 to 4 days; type: functional
Tobacco mosaic virus [2] = test: Antiviral activity against Tobacco mosaic virus (TMV) in compound treated Nicotiana tabacum L.leaves assessed as protective effect from local lesions at 500 ug/ml measured after 3 to 4 days; type: functional
Procedure, shortened: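 Half-leaf test on same-age N. tabacum L. leaves: compound solution smeared on the left half, solvent on the right as control. Leaves were inoculated 12 h later by brush with TMV at 6 × 10-3 mg/mL on silicon carbide-dusted leaves, then rinsed with water. Local lesions were counted 3–4 days later, three repetitions. Inhibition % = (control lesions − treated lesions)/control lesions × 100.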

Tobacco mosaic virus [3] = test: Antiviral activity against Tobacco mosaic virus (TMV) in compound treated Nicotiana tabacum L.leaves assessed as curative effect; type: functional, organism-based
Tobacco mosaic virus [4] = test: Antiviral activity against Tobacco mosaic virus (TMV) in compound treated Nicotiana tabacum L.leaves assessed as curative effect at 250 ug/ml; type: functional
Tobacco mosaic virus [5] = test: Antiviral activity against Tobacco mosaic virus (TMV) in compound treated Nicotiana tabacum L.leaves assessed as curative effect at 125 ug/ml; type: functional
Tobacco mosaic virus [6] = test: Antiviral activity against Tobacco mosaic virus (TMV) in compound treated Nicotiana tabacum L.leaves assessed as curative effect at 500 ug/ml; type: functional

SMILES	Activity (Tobacco mosaic virus [1]) [%]	Activity (Tobacco mosaic virus [2]) [%]	EC50 (Tobacco mosaic virus [3]) [µg/mL]	Activity (Tobacco mosaic virus [4]) [%]	Activity (Tobacco mosaic virus [5]) [%]	Activity (Tobacco mosaic virus [6]) [%]
CCCOP(=O)(OCCC)C(NC(=S)N[C@H](C)c1ccccc1)c1ccccc1 (stereo not given in full)	41.9	45.9	–	–	–	–
CC(C)OP(=O)(OC(C)C)C(NC(=S)N[C@@H](C)c1ccccc1)c1ccccc1 (stereo not given in full)	36.8	36.9	–	–	–	–
CCCCOP(=O)(OCCCC)C(NC(=S)N[C@@H](C)C1CCCCC1)c1ccccc1 (stereo not given in full)	50.4	36.3	379 (≈ 809 µM)	37.2	32.9	50.4
CCOP(=O)(OCC)C(NC(=S)N[C@H](C)c1ccccc1)c1ccccc1 (stereo not given in full)	45.2	42.6	–	–	–	–
CCCCOP(=O)(OCCCC)C(NC(=S)N[C@H](C)C1CCCCC1)c1ccccc1 (stereo not given in full)	34.6	33.7	–	–	–	–
CCCOP(=O)(OCCC)C(NC(=S)N[C@@H](C)C1CCCCC1)c1ccccc1 (stereo not given in full)	54.3	30.9	240 (≈ 544 µM)	49	39.1	54.8
CCOP(=O)(OCC)C(NC(=S)N[C@@H](C)c1ccccc1)c1ccccc1 (stereo not given in full)	41.8	37.6	–	–	–	–
CCOP(=O)(OCC)C(NC(=S)N[C@@H](C)C1CCCCC1)c1ccccc1 (stereo not given in full)	36.3	36.4	–	–	–	–
CCOP(=O)(OCC)C(NC(=S)N[C@H](C)C1CCCCC1)c1ccccc1 (stereo not given in full)	40.1	33.1	–	–	–	–
CC(C)OP(=O)(OC(C)C)C(NC(=S)N[C@H](C)C1CCCCC1)c1ccccc1 (stereo not given in full)	34.6	33.7	–	–	–	–
CC(C)OP(=O)(OC(C)C)C(NC(=S)N[C@H](C)c1ccccc1)c1ccccc1 (stereo not given in full)	34.5	46.3	–	–	–	–
CCCOP(=O)(OCCC)C(NC(=S)N[C@H](C)C1CCCCC1)c1ccccc1 (stereo not given in full)	40.7	37.9	–	–	–	–
CCCOP(=O)(OCCC)C(NC(=S)N[C@@H](C)c1ccccc1)c1ccccc1 (stereo not given in full)	50.5	42.7	400 (≈ 920 µM)	37.7	30.9	50.5
CC(C)OP(=O)(OC(C)C)C(NC(=S)N[C@@H](C)C1CCCCC1)c1ccccc1 (stereo not given in full)	50.4	36.3	413 (≈ 938 µM)	36.7	29	50.4
CNCC(=O)N[C@@H](CO)C(=O)N[C@H]1[C@H](O)[C@@H](O)[C@H](n2ccc(N)nc2=O)O[C@@H]1C(N)=O [NINGNANMYCIN]	56.2	60.6	227 (≈ 512 µM)	50.7	41.9	56.2
